Test results reported in article PMC3516907 (ChemMedChem, 2010).

Assays:
[1] = system: endogenous ER in MCF7 breast cancer cells; assay: ER degradation in MCF7 cells by western blotting; format: cell-based, human; details: with/without proteasome inhibitor epoxomicin (Fig 3B)
In short: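 MCF7 cells at 70% confluence, held at least 24 h in RPMI with 5% charcoal-dextran FBS, were treated 48 h (DMSO vehicle). Lysis was 1 h on ice in Tris/NaCl/NP40/Triton X-100 buffer with protease inhibitors, with Bradford protein assay. Equal protein ran on 10% SDS-PAGE and was blotted to PVDF. Anti-ER was applied overnight at 4°C, secondary 1 h at room temperature. Detection was ECL/film, reprobed for β-actin loading.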

ER in MCF7 cells = assay: ER degradation in MCF7 cells by immunofluorescence; format: cell-based, human
In short: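 MCF7 cells were grown on ethanol/UV-sterilised coverslips for 24 h, then switched to phenol-red-free RPMI with 5% charcoal/dextran-treated FBS. Compounds were diluted in this medium from a DMSO vehicle and applied for 48 h. Cells were fixed in 4% PFA, permeabilised with 0.2% Triton X-100, and blocked in 10% goat serum/0.1% BSA in PBST. Staining used anti-ER with an Alexa Fluor 488 secondary and DAPI mounting, imaged by inverted fluorescence microscopy.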

Compound	proteasome dependence of ER degradation (western blot) [1]	ER signal by immunofluorescence on co-treatment with epoxomicin (ER in MCF7 cells; 48h, 25 μM PROTACs or 10 nM E2 plus epoxomicin (Fig 3A bottom row))	ER signal (green, FITC) by immunofluorescence vs DMSO control (ER in MCF7 cells; 48h treatment, 25 μM PROTACs, 10 nM E2 (Fig 3A top row))
C[C@]12CC[C@@H]3c4ccc(O)cc4CC[C@H]3[C@@H]1CC[C@@H]2O [E2, 17β-estradiol]	confirmed via western blotting	blocked by co-treatment with epoxomicin	–
-Leu-Ala-Pro^OHTyr-Ile-Bzl [PROTAC 24]	confirmed via western blotting	–	attenuation of ER signal (green) was observed
